Assays:
Type in all cases: functional
Trichinella spiralis [1] = test: Antitrichinellosis activity against Trichinella spiralis larvae at 100 ug/ml after 24 hrs by Campbell's method
How it was run: (§1)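 Encapsulated T. spiralis larvae were held at 150 per 1 ml physiological solution with compound dissolved in DMSO–water. Incubation was at 37 °C in a humid thermostatted chamber. Larval vitality was scored by stereomicroscope at 24 and 48 h after treatment.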

Trichinella spiralis [2] = test: Antitrichinellosis activity against Trichinella spiralis larvae at 200 ug/ml after 24 hrs by Campbell's method; how it was run: as §1
Trichinella spiralis [3] = test: Antitrichinellosis activity against Trichinella spiralis larvae at 100 ug/ml after 48 hrs by Campbell's method; how it was run: as §1
Trichinella spiralis [4] = test: Antitrichinellosis activity against Trichinella spiralis larvae at 50 ug/ml after 24 hrs by Campbell's method; how it was run: as §1
Trichinella spiralis [5] = test: Antitrichinellosis activity against Trichinella spiralis larvae at 200 ug/ml after 48 hrs by Campbell's method; how it was run: as §1
Trichinella spiralis [6] = test: Antitrichinellosis activity against Trichinella spiralis larvae at 50 ug/ml after 48 hrs by Campbell's method; how it was run: as §1
Trichinella spiralis [7] = test: Antitrichinellosis activity against Trichinella spiralis intestinal phase larvae in mouse at 50 mg/kg, po after 3 days
How it was run: (§2)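 White immature mice each infected with 150 Trichinella larvae, five mice per group. Oral dosing by thin metallic probe into the oesophagus as DMSO solution, once daily for 3 days starting on day 3 after infection. Controls were untreated mice and mice given albendazole at 100 mg/kg. Read-out was microscopic examination of small-intestine contents after autopsy for larvae.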

Trichinella spiralis [8] = test: Antitrichinellosis activity against Trichinella spiralis intestinal phase larvae in mouse at 100 mg/kg, po after 3 days; how it was run: as §2

| SMILES | Efficacy (Trichinella spiralis [1]) [%] | Efficacy (Trichinella spiralis [2]) [%] | Efficacy (Trichinella spiralis [3]) [%] | Efficacy (Trichinella spiralis [4]) [%] | Efficacy (Trichinella spiralis [5]) [%] | Efficacy (Trichinella spiralis [6]) [%] | Efficacy (Trichinella spiralis [7]) [%] | Efficacy (Trichinella spiralis [8]) [%] |
| --- | --- | --- | --- | --- | --- | --- | --- | --- |
| CCCn1c(Nc2nc3ccccc3[nH]2)nc2ccccc21 | 17.6 | 67.7 | 34.5 | 12 | 78 | 20 | – | – |
| CCCn1c(Nc2nc3ccccc3n2CCC)nc2ccccc21 | 81.2 | 100 | 95.3 | 45.9 | 100 | 58.6 | 100 | 100 |
| Cn1c(Nc2nc3ccccc3[nH]2)nc2ccccc21 | 13.5 | 30.2 | 28.3 | 9.1 | 58.3 | 17.2 | – | – |
| CCn1c(Nc2nc3ccccc3n2CC)nc2ccccc21 | 92 | 94 | 97.5 | 45.8 | 98 | 66.3 | 100 | 100 |
| CCCn1c(Nc2nc3ccccc3n2CC)nc2ccccc21 | 84 | 96 | 92.1 | 42 | 100 | 46 | 100 | 100 |
| CCn1c(Nc2nc3ccccc3[nH]2)nc2ccccc21 | 20 | 38.2 | 38.6 | 15.7 | 65 | 25.3 | – | – |
| Cn1c(Nc2nc3ccccc3n2C)nc2ccccc21 | 17.3 | 45.7 | 18.3 | 8.8 | 67.9 | 14 | – | – |
| CCCn1c(Nc2nc3ccccc3n2C)nc2ccccc21 | 73.8 | 80 | 80 | 33.3 | 88.4 | 43.4 | – | – |
| CCCSc1ccc2[nH]c(NC(=O)OC)nc2c1 [ALBENDAZOLE] | 10.7 | 13.3 | 15.1 | 10.6 | 17.4 | 14.8 | – | 100 |
| CCn1c(Nc2nc3ccccc3n2C)nc2ccccc21 | 65.7 | 76.3 | 73 | 35.3 | 84 | 65.3 | – | – |

From ChEMBL document CHEMBL1140685, “Synthesis and antitrichinellosis activity of some bis(benzimidazol-2-yl)amines” (2007)
